Holding throughout (format): functional
A short description of assay [1]: Growth inhibition of human Bre-04 cells after 48 hrs by SRB assay. Particulars: Bre04, 48 h. An outline of the steps: (§1)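 ATCC cancer lines (Bre-04 = MDA-MB-231, Lu-04 = NCI-H460, N-04 = SF-268), cultured per supplier instructions. Cells seeded in 96-well plates, incubated 16 h at 37 °C, then exposed to a range of compound concentrations for 48 h. Taxol served as positive control. Cytotoxicity read by colorimetric sulforhodamine B (SRB) chemosensitivity assay.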

Assay [2] is described as follows: Growth inhibition of human N-04 cells after 48 hrs by SRB assay. As to conditions: N04, 48 h. An outline of the steps:
as §1
In general terms: Sulforhodamine B stains cellular protein and so reports cell mass.

Assay [3] in a line: Growth inhibition of human Lu-04 cells after 48 hrs by SRB assay. Particulars: Lu04, 48 h. An outline of the steps: as §1

In brackets after ≈: the same amount, converted by molar mass.

As usually defined, the GI50 is the concentration at which growth is held to half of that of the control. As to `CS[C@@]1(CO)C(=O)N(C)[C@@](Cc2cn([C@]34C[C@]5(SC)C(=O)N(C)[C@@](CO)(SC)C(=O)N5[C@H]3Nc3ccccc34)c3ccccc23)(SC)C(=O)N1C`, the GI50 in assay [1] amounted to 0.06 µg/mL (≈ 0.0778 µM); in assay [2], 0.2 µg/mL (≈ 0.259 µM); in assay [3] it was 0.05 µg/mL (≈ 0.0648 µM).
Regarding `CC(=O)O[C@H]1C(=O)[C@@]2(C)[C@H]([C@H](OC(=O)c3ccccc3)[C@]3(O)C[C@H](OC(=O)[C@H](O)[C@@H](NC(=O)c4ccccc4)c4ccccc4)C(C)=C1C3(C)C)[C@]1(OC(C)=O)CO[C@@H]1C[C@@H]2O` [PACLITAXEL], the GI50 came out at 0.04 µg/mL (≈ 0.0468 µM) in assay [1], 0.04 µg/mL (≈ 0.0468 µM) in assay [2] and 0.03 µg/mL (≈ 0.0351 µM) in assay [3].
As to `CS[C@]12COCN3c4ccccc4[C@]4(C[C@]5(SC)C(=O)N(C)[C@@](CO)(SC)C(=O)N5[C@@H]34)n3cc(c4ccccc43)C[C@](SC)(C(=O)N1C)N(C)C2=O` [CHAETOCOCHIN A], the GI50 in assay [1] is 4.1 µg/mL (≈ 5.24 µM); in assay [2] it was 7 µg/mL (≈ 8.94 µM); in assay [3], 3.4 µg/mL (≈ 4.34 µM).
On the same counts, the results for `CS[C@@]1(CO)C(=O)N(C)[C@@](Cc2cn([C@]34C[C@@]56SS[C@@](CO)(C(=O)N5[C@H]3Nc3ccccc34)N(C)C6=O)c3ccccc23)(SC)C(=O)N1C` [CHAETOCOCHIN C] are 0.4 µg/mL (≈ 0.54 µM), 0.4 µg/mL (≈ 0.54 µM) and 1.9 µg/mL (≈ 2.56 µM).
